# Screening results from PubChem BioAssay.
# hERG rescue – compounds protecting human hERG from proarrhythmic drug block; Q12809; CHO-hERG, FluxOR thallium flux, dofetilide IC70 present; activation (rescue from dofetilide block), less the hit threshold, % at 10 µM; 310,000 tested, 0.51% active; AID 1511;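 active means activation above the mean of controls blocked by dofetilide plus 5 SD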;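 further: thallium influx through hERG after potassium depolarization seen as dye fluorescence rise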
# KCNQ1 inh – inhibitors of human KCNQ1 potassium channel. P51787. CHO-K1 KCNQ1, FluxOR thallium flux fluorescence; stronger effect = higher value. B-score at 10 µM. 310,000 tested, 1.3% active. AID 2642;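 active means compounds whose thallium flux B-score, printed positive for inhibition, exceeds three library SD while starting fluorescence stays within three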;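 further: channel opened by potassium depolarization with thallium stimulus after 20 min compound exposure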
# KCNQ1 act – potentiates or activates the human KCNQ1 potassium channel | P51787 | CHO-K1 KCNQ1, thallium flux FluxOR fluorescence; stronger effect = higher value | B-score at 10 µM | 310,000 tested, 0.35% active | AID 2648;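 active means fluorescence ratio B-score, a plate-corrected score, at least three library SD, with initial intensity B-score within 5 SD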
#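 System: Stable KCNQ1 CHO-K1 line | Incubation: 90 min dye loading and 20 min compound exposure, both at room temperature | Measure: Ratio B score | Medium: Assay buffer for compound exposure, DMSO matched across wells | Compound dosing: Single-concentration screen | Probe or stimulus: K+/Tl+ depolarizing stimulus | Measured by: Kinetic FluxOR fluorescence, 10 s baseline plus 110 s post-stimulus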
# KCNK9 block – blocks the human KCNK9 two-pore domain potassium channel; Q9NPC2; HEK293 KCNK9, FluxOR thallium flux fluorescence; stronger effect = lower value; 310,000 tested, 1.2% active; B-score at 10 µM;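 active means ratio B-score over 3 SD below the library mean, with starting fluorescence within 5 SD of its mean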;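 further: negative B-score means less thallium flux so channel inhibition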
# KCNK3 block – human KCNK3 channel inhibition, primary screen | CHO-KCNK3 thallium flux, FluxOR fluorescence; stronger effect = lower value | B-score at 10 µM | 340,000 tested, 0.84% active | AID 602410;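 active means B-score under library mean minus 4 SD, starting fluorescence ratio at most library mean plus 5 SD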;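 further: more negative B-score means stronger inhibition of thallium flux through KCNK3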
# Target sequence (O14649 whole entry, looked up): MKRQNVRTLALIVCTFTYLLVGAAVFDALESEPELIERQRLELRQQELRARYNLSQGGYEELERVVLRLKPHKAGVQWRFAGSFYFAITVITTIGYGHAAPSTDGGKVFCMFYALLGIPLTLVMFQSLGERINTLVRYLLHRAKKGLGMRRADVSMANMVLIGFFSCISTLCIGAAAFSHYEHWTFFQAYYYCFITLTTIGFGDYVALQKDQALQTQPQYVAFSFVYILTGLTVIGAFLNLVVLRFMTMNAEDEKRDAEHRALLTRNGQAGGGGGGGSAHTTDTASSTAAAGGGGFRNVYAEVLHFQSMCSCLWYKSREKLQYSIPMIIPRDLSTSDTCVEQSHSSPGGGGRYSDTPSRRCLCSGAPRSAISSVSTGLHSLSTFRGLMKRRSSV
# * hit, by the source's call; i = inactive; x = no result shown. Sampled rows, rich in hits. Any-hit rate of the full collection: about 3.1%.
SMILES,hERG rescue,KCNQ1 inh,KCNQ1 act,KCNK9 block,KCNK3 block
O=C(NNC(=O)C1CCN(c2ncccn2)CC1)c1ccc(F)cc1,2,i,i,i,i
CCOc1ccc(Nc2ccc([N+](=O)[O-])c3nonc23)cc1,-7,7*,i,i,i
CC(C)(C)c1cc(O)c(C(C)(C)C)cc1O,-9,i,8*,-8.5*,x
O=C(O)c1cc([N+](=O)[O-])ccc1Oc1ccccc1,x,x,x,x,i
COc1ccc(N2C(=O)CSC23C(=O)N(CC(=O)NC2CCCC2)c2ccccc23)cc1 (configuration not stated),-3,i,i,i,i
CC(=O)Cc1nsc(Nc2ccc(Cl)cc2)n1,-10,i,i,i,i
O=C(O)CSc1c2c(nc3cc(C(=O)Nc4ccc(F)c(Cl)c4)ccc13)CCCC2,0,i,i,i,i
O=C(COC(=O)c1ccco1)Nc1nnc(-c2ccccc2)o1,-13,i,i,i,i
CCN(CC)CCCNC(=O)c1oc2ccc(S(=O)(=O)N3CC(C)CC(C)C3)cc2c1C (configuration not stated),-6,i,i,i,i
COc1cccc(C(=O)Nc2cc(C)c3c(=O)oc4ccccc4c3n2)c1,-7,i,i,-11*,-10*
Cc1ccc(S(=O)(=O)N2CCC(=O)N(C(COC(=O)Nc3ccccc3)Cc3ccccc3)CC2)cc1 (configuration not stated),-16,i,i,-6.7*,i
CC(Sc1nnc(N)s1)C(=O)Nc1ccc2c(c1)OCO2 (configuration not stated),x,x,x,x,i
Nc1nc2c([N+](=O)[O-])cccc2s1,-3,i,i,i,i
Cc1cc(N2CCN(c3ccccc3Cl)CC2)n2cc(-c3ccccc3)nc2n1,-18,i,i,-12*,i
Nc1nnc(CC(=O)Nc2ccccc2)s1,-2,i,i,i,i
CCN(CC)S(=O)(=O)c1cccc(-c2nnc(SCC(=O)c3cc(C)n(C4CC4)c3C)o2)c1,-16,i,i,i,i
COc1cc(OC)cc(C(=O)NC(=S)N(Cc2ccccc2)C(C)C)c1,17*,i,27*,i,i
Cc1c(O)ccc(C(=O)CN2CCN(c3ccccc3)CC2)c1O,-3,i,i,i,i
CSc1nc(SCC(=O)O)c2sc3nc(-c4ccccc4)c4c(c3c2n1)CCC4,-13,i,10*,i,i
O=C1C=CC(=O)N1CCNc1ncc(C(F)(F)F)cc1Cl,-20,i,18*,i,i
O=[N+]([O-])c1cc(-c2nnc(Nc3ccccc3)c3ccccc23)ccc1N1CCOCC1,-3,i,i,i,i
Cc1sc2nc(CN3CCOCC3)[nH]c(=S)c2c1C,52*,i,43*,i,i
CCN(C(=O)COc1ccc(N(C)S(=O)(=O)c2ccc(NC(C)=O)cc2)cc1)C1CCCCC1,x,x,x,x,-8.7*
Cc1cc(Cl)ccc1OCC(=O)NNC(=O)C1CCCO1 (configuration not stated),-5,i,26*,i,i
CC(C)C[C@H]1C(=O)N2CCC[C@H]2[C@]2(O)O[C@](NC(=O)[C@@H]3C=C4c5cccc6[nH]c(Br)c(c56)CC4N(C)C3)(C(C)C)C(=O)N12 (some centres not stated),-10,6*,i,i,i
SMILES,hERG rescue,KCNQ1 inh,KCNQ1 act,KCNK9 block,KCNK3 block
CC1(C)C(c2ccccc2)=NC(c2ccccc2)N1O (configuration not stated),-9,i,i,i,i
COC(=O)c1c(C)oc(C)c1S(=O)(=O)NCc1ccc(Cl)cc1Cl,-4,i,i,-7.5*,i
CN(CC(=O)NCc1cccc(F)c1)C(=O)c1ccco1,6.5*,i,i,i,i
COc1ccc(/C=C/c2nc3ccccc3n2Cc2ccccc2OC)cc1,-15,i,i,i,i
CCn1cnc2c1c(=O)n(CC(=O)NCC(F)(F)F)c(=O)n2Cc1ccccc1,-11,i,i,i,i
Cc1ncsc1C(=O)N1N=C2/C(=C/c3ccc(N4CCOCC4)cc3)CCCC2C1c1ccc(N2CCOCC2)cc1 (configuration not stated),-12,i,i,i,i
CCOc1ccc(NC(=S)NNC(=O)c2ccc(Br)cc2)cc1,-9,6*,i,i,i
Cc1ccc(S(=O)(=O)Oc2ccccc2/C=C2\SC(=O)NC2=O)cc1,-16,8*,i,i,i
